Assay results from ChEMBL document CHEMBL1132699, “Synthesis and biological evaluation of 2',3'-didehydro-2',3'- dideoxy-5-fluorocytidine (D4FC) analogues: discovery of carbocyclic nucleoside triphosphates with potent inhibitory activity against HIV-1 reverse transcriptase” (J Med Chem, 1999).

Experiments:
[1] = Tested in vitro for cytotoxicity against PBM cells; format: functional, cell-based; conditions: Homo sapiens, PBMC
SK-MES-1 = assay: Tested in vitro for anticancer activity against SK-MES-1 cells; format: functional, cell-based; conditions: Homo sapiens
[2] = system: Human immunodeficiency virus 1; assay: (§1) Tested in vitro for anti HIV-1 activity against PBM cells; format: functional; conditions: Human immunodeficiency virus 1, PBMC
[3] = system: Human immunodeficiency virus 1; assay: as §1; format: functional, organism-based; conditions: Human immunodeficiency virus 1, PBMC
MCF7 = assay: Tested in vitro for anticancer activity against MCF-7 cells; format: functional, cell-based; conditions: Homo sapiens
SK-MEL-28 [4] = assay: The compound was tested in vitro for anticancer activity against SK-MEL-28 cells; format: functional, cell-based; conditions: Homo sapiens
Method in brief: (§2)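 Growth inhibition in human or rat tumour cell lines. Cells cultured with drug in 96-well plates for 5 days (LNCaP, SK-MES-1), 4 days (CEM, MCF-7, SK-MEL-28, HepG2, 9L) or 3 days (PC-3). Solvent-exposed untreated cells served as negative control. Viable, actively metabolizing cells were read by MTT assay. DMSO stocks (40 mM) were diluted in growth medium. IC50 in μM.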

[5] = target: Human immunodeficiency virus type 1 reverse transcriptase (Human immunodeficiency virus 1) (UniProt Q72547); assay: (§3) The compound was tested for inhibitory activity against Recombinant HIV-1 reverse transcriptase
Method in brief: (§4)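 Extension assay with HIV-1 p66/51 heterodimer RT (1 unit) and r(I)n·(dC)12-18 template-primer (0.05 units/mL). Buffer: Tris-HCl pH 8.0, KCl, MgCl2, DTT, 100 μg/mL BSA, 1 μM [3H]dCTP. Incubated 1 h at 37 °C, stopped with cold 10% TCA/0.05% sodium pyrophosphate for 30 min at 4 °C. Precipitate filter-harvested and counted by beta counting. 3TC-TP served as positive control.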

HepG2 = assay: Tested in vitro for anticancer activity against HepG2 cells; format: functional, cell-based; conditions: Homo sapiens
PC-3 = assay: Tested in vitro for anticancer activity against PC-3 cells; format: functional, cell-based; conditions: Homo sapiens
SK-MEL-28 [6] = assay: Tested in vitro for anticancer activity against SK-MEL-28 cells; format: functional, cell-based; conditions: Homo sapiens
9L [7] = assay: Tested in vitro for anticancer activity against 9L cells; format: functional, cell-based; conditions: Rattus norvegicus; method in brief: as §2
Vero = assay: Tested in vitro for cytotoxicity against Vero cells; format: functional, cell-based; conditions: Chlorocebus sabaeus
LNCaP = assay: Tested in vitro for anticancer activity against LNCaP cells; format: functional, cell-based; conditions: Homo sapiens
CCRF-CEM = assay: Tested in vitro for anticancer activity against CEM cells; format: functional, cell-based; conditions: Homo sapiens
[8] = target: Human immunodeficiency virus type 1 reverse transcriptase (Human immunodeficiency virus 1, UniProt Q72547); assay: as §3; method in brief: as §4
9L [9] = assay: The compound was tested in vitro for anticancer activity against 9L cells; format: functional, cell-based; conditions: Rattus norvegicus; method in brief: as §2

SMILES | IC50 [1] [µM] | IC50 (SK-MES-1) [µM] | EC90 [2] [µM] | EC50 [3] [µM] | IC50 (MCF7) [µM] | IC50 (SK-MEL-28 [4]) [µM] | IC90 [5] [µM] | IC50 (HepG2) [µM] | IC50 (PC-3) [µM] | IC50 (SK-MEL-28 [6]) [µM] | IC50 (9L [7]) [µM] | IC50 (Vero) [µM] | IC50 (LNCaP) [µM] | IC50 (CCRF-CEM) [µM] | IC50 [8] [µM] | IC50 (9L [9]) [µM]
Cc1cn([C@H]2C[C@H](N=[N+]=[N-])[C@@H](CO)O2)c(=O)[nH]c1=O [ZIDOVUDINE] | > 100 | > 100 | 0.02 | 0.002 | > 10 | > 10 |  |  |  |  |  |  |  |  |  | 
Nc1ccc([C@@H]2CS[C@H](OP(=O)(O)OP(=O)(O)OP(=O)(O)O)O2)c(O)n1 |  |  |  |  |  |  | 29.8 |  |  |  |  |  |  |  |  | 
O=c1[nH]cc(F)c(=O)[nH]1 [FLUOROURACIL] | 5 | 13.1 |  |  | 41 |  |  | 37.9 | > 100 | 4.5 | 1 | 6.81 | > 100 | 90.5 |  | 
Nc1nc(=O)n([C@H]2C=C[C@@H](CO)O2)cc1F [DEXELVUCITABINE] | > 100 | > 100 | 0.77 | 0.046 | > 100 |  |  | > 100 | > 10 | > 100 |  | > 100 | > 100 | > 100 |  | 
Nc1nc(=O)n([C@H]2C=C[C@@H](CO)O2)cc1Br | 91.6 | > 100 | > 10 | > 10 | > 100 |  |  | > 100 | > 100 | > 100 |  | > 100 | > 100 | 42.5 |  | 
Nc1nc(=O)n([C@H]2C=C[C@@H](CO)O2)cc1I | 98.3 | > 100 | > 10 | > 10 | > 100 |  |  | > 100 | > 100 | > 100 |  | > 100 | > 100 | 107 |  | 
Nc1nc(=O)n([C@H]2C=C[C@@H](COP(=O)(O)OP(=O)(O)OP(=O)(O)O)C2)cc1F (racemic) |  |  |  |  |  |  | 2.2 |  |  |  |  |  |  |  | 0.27 | 
Nc1nc(=O)n([C@@H]2C=C[C@@H](CO)O2)cc1F | > 100 | > 100 | 70 | 20 | > 100 |  |  | > 100 | > 100 | > 100 | > 100 | > 100 | > 100 | > 100 |  | 
Nc1ccn(C2C=CC(CO)C2)c(=O)n1 (stereo not given) | > 100 |  | 59.9 | 9 |  |  |  |  |  |  |  | > 100 |  | > 100 |  | 
CC(=O)Nc1nc(=O)n([C@H]2C=C[C@@H](CO)O2)cc1F | > 100 | 84.6 | 6 | 1 | 62.9 |  |  | > 100 | > 100 | 108 |  | 103 | > 100 | 14.7 |  | 
Nc1nc(=O)n(C2C=CC(COP(=O)(O)OP(=O)(O)OP(=O)(O)O)C2)cc1F (racemic) |  |  |  |  |  |  | 4 |  |  |  |  |  |  |  | 0.4 | 
CCCC(=O)OC[C@@H]1C=C[C@H](n2cc(F)c(N)nc2=O)O1 | > 100 | > 100 | 0.61 | 0.15 | > 100 |  |  | > 100 | > 100 | > 100 | > 100 | > 100 | > 100 | > 100 |  | 
Nc1ccc([C@@H]2CS[C@H](OP(=O)(O)OP(=O)(O)OP(=O)(O)O)O2)c(=O)[nH]1 |  |  |  |  |  |  |  |  |  |  |  |  |  |  | 3.6 | 
Nc1nc(=O)n([C@@H]2C=C[C@H](CO)O2)cc1F [ELVUCITABINE] | 12.9 | 99.1 | 0.16 | 0.034 | 82.8 |  |  | 118 | > 100 | > 100 |  | 9.4 | 55.2 | 0.46 |  | 
Nc1nc(=O)n(C2C=CC(CO)C2)cc1F (stereo not given) | > 100 |  | 71 | 8.2 |  |  |  |  |  |  |  | > 100 |  | > 100 |  | 
Nc1ccn(C2C=CC(COP(=O)(O)OP(=O)(O)OP(=O)(O)O)C2)c(=O)n1 (racemic) |  |  |  |  |  |  | 3.4 |  |  |  |  |  |  |  | 0.38 | 
O=C1NC(O)C(F)=CN1[C@H]1C=C[C@@H](CO)O1 (stereo not given in full) | 32.2 | 4.2 | 23 | 7.9 | 54.1 |  |  | 59.3 | 63 | 21.7 | 1.2 | 7.9 | 67.8 | 9.1 |  | 
O=c1[nH]c(=O)n([C@@H]2C=C[C@H](CO)O2)cc1F | 2.3 | 4.6 | 3 | 0.26 | 15.8 |  |  | 35.4 | 83.4 | 7.45 | 1.9 | 32 | 57.2 | 12.9 |  | 
CCCNc1nc(=O)n([C@H]2C=C[C@@H](CO)O2)cc1F | 34.7 | > 100 | > 100 | > 100 | > 100 |  |  | > 100 | > 100 | > 100 |  | > 100 | > 100 | > 100 |  | 
O=c1[nH]c(=O)n([C@@H]2C=C[C@@H](CO)O2)cc1F | 47.4 | 10 | 23 | 7.5 | 67.3 |  |  | 37.1 | > 100 | 9.8 |  | 3 | 85.8 | 11.4 |  | 2.4
C[C@@H]1C[C@@H]([C@H](O)CC2CC(=O)NC(=O)C2)C(=O)[C@@H](C)C1 [CYCLOHEXIMIDE] | 2.1 | 2.7 |  |  | 1.5 |  |  | 2.5 | 3.5 | 1 | 0.2 | 1.2 | 1.2 | 0.12 |  | 
CCCCC(=O)OC[C@@H]1C=C[C@H](n2cc(F)c(N)nc2=O)O1 | > 100 | > 100 | 0.34 | 0.056 | > 100 |  |  | > 100 | > 100 | > 100 |  | > 100 | > 100 | 124 |  | 
CC(=O)OC[C@@H]1C=C[C@H](n2cc(F)c(N)nc2=O)O1 | > 100 | > 100 | 0.4 | 0.13 |  |  |  | > 100 | > 100 | > 100 |  | > 100 |  | > 100 |  | 
